# Measured values from different studies.
# Compare with care: the assays were run in different laboratories.
# EGFR G719S: Epidermal growth factor receptor (EGFR, Homo sapiens, UniProt P00533, G719S)
# EGFR del747-752/P753S: Epidermal growth factor receptor (EGFR, Homo sapiens, UniProt P00533, del747-752/P753S)
# EGFR G719C: Epidermal growth factor receptor (EGFR, Homo sapiens, UniProt P00533, G719C)
# EGFR L861Q: Epidermal growth factor receptor (EGFR, Homo sapiens, UniProt P00533, L861Q)
# EGFR T790M: Epidermal growth factor receptor (EGFR, Homo sapiens, UniProt P00533, T790M)
# EGFR del747-750/T751S: Epidermal growth factor receptor (EGFR, Homo sapiens, UniProt P00533, del747-750/T751S)
# EGFR L858R: Epidermal growth factor receptor (EGFR, Homo sapiens, UniProt P00533, L858R)
# EGFR del746-750: Epidermal growth factor receptor (EGFR, Homo sapiens, UniProt P00533, del746-750)
# EGFR del752-759: Epidermal growth factor receptor (EGFR, Homo sapiens, UniProt P00533, del752-759)
SMILES,target,test,setting,remaining binding [%]
O=C(Nc1c[nH]nc1C(=O)NC1CCNCC1)c1cc(F)cc(F)c1,EGFR G719S,"binding, competition with immobilised ligand",1 µM,100
O=C(c1ccc(Nc2nccc(-c3cc4ccccc4s3)n2)cc1)N1CCC(N2CCCC2)CC1,EGFR del747-752/P753S,"binding, competition with immobilised ligand",1 µM,90
CN(C)c1nccc(-c2cnn3ncccc23)n1,EGFR G719C,binding,1 µM,100
COc1cnc(Nc2cccc(S(N)(=O)=O)c2)nc1N1CCN(c2ccccc2)C(=O)C1,EGFR L861Q,"binding, competition with immobilised ligand",1 µM,100
FC(F)(F)c1ccc2c(c1)nc(-c1cccnc1)n2C1CC1,EGFR G719S,"cell-free assay, competition with immobilised ligand",1 µM,93
Nc1ncc2c(n1)-c1c([nH]c3ccc(C#CC4CC4)cc13)CCCC2,EGFR T790M,"binding, competition with immobilised ligand",1 µM,86
CCOCCn1cc(C(=O)Nc2ccc(-n3nc(-c4cccnc4)cc3C(F)(F)F)cn2)ccc1=O,EGFR del747-750/T751S,"cell-free assay, competition with immobilised ligand",1 µM,100
O=C(NCCCN1CCOCC1)c1ccc(Nc2ncc(Cl)c(-c3ccc(Cl)s3)n2)cc1,EGFR del747-750/T751S,"binding, competition with immobilised ligand",1 µM,100
CNC(=O)[C@@H]1CC[C@@H](n2c(-c3ccc4cnccc4c3)nc3ccc(C(=O)NCc4cccc(C(N)=O)c4)cc32)C1,EGFR L861Q,"binding, competition with immobilised ligand",1 µM,100
CCC(=N\O)/C(C)=C/c1ccc(F)cc1,EGFR L858R,"cell-free assay, competition with immobilised ligand",1 µM,65
F[C@@H]1CCN(c2nccc(-c3cnn4ncccc34)n2)C1,"Epidermal growth factor receptor (EGFR, Homo sapiens, UniProt P00533)",binding,1 µM,91
CCC(=O)N[C@H]1CC[C@@H](C(=O)N(C)c2ccc(-c3nc4ccccc4o3)cc2)C1,EGFR del746-750,"cell-free assay, competition with immobilised ligand",1 µM,78
CN(C)c1ncc(F)c(-c2cnn3ncccc23)n1,EGFR del752-759,binding,1 µM,100
CN1CCN(c2ccc(Nc3nccc(-c4ccccc4)n3)cc2C(F)(F)F)CC1,EGFR T790M,binding,10 µM,77
O=C(c1ccc(Nc2ncc(Cl)c(-c3cc4ccccc4s3)n2)cc1)N1CCC(N2CCCC2)CC1,EGFR del746-750,"binding, competition with immobilised ligand",1 µM,79
C[C@@H](c1cccc(C#N)c1)n1cc(Cl)cc(C(N)=O)c1=N,EGFR L858R,"cell-free assay, competition with immobilised ligand",1 µM,100
COc1ccnn2ncc(-c3ccnc(N(C)C)n3)c12,EGFR del752-759,binding,1 µM,86
Cc1cnc(Nc2ccc(C(=O)N3CCC(N4CCCC4)CC3)cc2)nc1-c1cc2ccccc2s1,EGFR del747-750/T751S,"binding, competition with immobilised ligand",1 µM,97
N[C@H]1CCN(c2nccc(-c3cnn4ncccc34)n2)C1,"Epidermal growth factor receptor (EGFR, Homo sapiens, UniProt P00533, L858R/T790M)",binding,1 µM,89
CCN1CCN(Cc2ccc(C(=O)Nc3ccc(C)c(Oc4ccc5c(c4)CC(=O)N5)c3)cc2C(F)(F)F)CC1,EGFR T790M,"binding, competition with immobilised ligand",1 µM,83
CS(=O)(=O)N1CCCC(NC(=O)[C@H](CCC2CCCCC2)NC(=O)c2ccc(CNc3ncnc4c3nnn4-c3ccccc3)cc2)C1 (some centres unmarked),EGFR del747-752/P753S,"cell-free assay, competition with immobilised ligand",0.1 µM,66
O=C(NCC1CCOCC1)c1n[nH]cc1NC(=O)c1c(F)cccc1F,EGFR del747-752/P753S,"binding, competition with immobilised ligand",1 µM,100
CN(CCCC(F)(F)F)c1nccc(-c2cnn3ncccc23)n1,EGFR G719C,binding,1 µM,100
COc1cnc(Nc2cccc(S(N)(=O)=O)c2)nc1N1CCN(c2ccccc2)CC1,EGFR L861Q,"binding, competition with immobilised ligand",1 µM,100
CSc1cccnc1N1CCN(Cc2nc3ccccc3[nH]2)CC1,EGFR T790M,"cell-free assay, competition with immobilised ligand",1 µM,85
CN1CCN(c2ccc(Nc3nccc(-c4cccc([N+](=O)[O-])c4)n3)cc2C(F)(F)F)CC1,EGFR G719S,binding,10 µM,98
CNCc1ccccc1-c1csc([C@@H](C)Nc2nc(C)nc3cc(OC)c(OC)cc23)c1,EGFR del752-759,"cell-free assay, competition with immobilised ligand",1 µM,63
c1cncc(-c2cccc(Nc3nccc(NC4CCCCC4)n3)c2)c1,EGFR G719S,"binding, competition with immobilised ligand",10 µM,68
O=C(c1ccc(Nc2ncc(Cl)c(-c3ccc(Cl)s3)n2)cc1)N1CCC(N2CCCC2)CC1,EGFR G719C,"binding, competition with immobilised ligand",1 µM,100
C[C@H]1CCN(c2nccc(-c3cnn4ncccc34)n2)C1,EGFR L861Q,binding,1 µM,81
COc1ncc2cc3ccccc3nc2c1C#N,EGFR L861Q,"cell-free assay, competition with immobilised ligand",5 µM,100
O=C(NCCCN1CCOCC1)c1ccc(Nc2nccc(-c3cc4ccccc4s3)n2)cc1,EGFR del752-759,"binding, competition with immobilised ligand",1 µM,100
